Assay results gathered from unrelated publications.
Compare with care: the assays were run in different laboratories.
Target: Protein kinase C iota type (PRKCI, Homo sapiens, UniProt P41743)
Concentration: 1 µM
Sequence (P41743 1-596, as in one of the studies): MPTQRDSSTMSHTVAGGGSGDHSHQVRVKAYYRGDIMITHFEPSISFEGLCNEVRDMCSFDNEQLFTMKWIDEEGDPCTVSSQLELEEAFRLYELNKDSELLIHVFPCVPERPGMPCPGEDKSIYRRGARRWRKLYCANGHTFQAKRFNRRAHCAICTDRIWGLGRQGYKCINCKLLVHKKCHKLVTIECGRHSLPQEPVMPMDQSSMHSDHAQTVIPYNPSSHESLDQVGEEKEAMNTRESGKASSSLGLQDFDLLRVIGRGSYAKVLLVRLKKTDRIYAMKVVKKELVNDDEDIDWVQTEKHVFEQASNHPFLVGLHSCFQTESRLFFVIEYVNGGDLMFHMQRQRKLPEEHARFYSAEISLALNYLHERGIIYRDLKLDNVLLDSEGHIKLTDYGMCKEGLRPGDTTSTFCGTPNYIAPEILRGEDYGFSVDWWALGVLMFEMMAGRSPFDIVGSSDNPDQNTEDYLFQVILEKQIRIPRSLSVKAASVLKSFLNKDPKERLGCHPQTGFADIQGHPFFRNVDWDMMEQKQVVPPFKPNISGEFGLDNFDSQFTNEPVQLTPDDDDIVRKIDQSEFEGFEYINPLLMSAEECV

With `C=CC(=O)N1CCC(C(=O)NCC(=O)N2CCN(c3nc(-c4cnc(N)nc4C(F)F)nc(N4CCOCC4)n3)CC2)CC1` the remaining binding was 95% (binding; competition with immobilised ligand).
`c1cnn2ncc(-c3ccnc(N4CCC45COC5)n3)c2c1` gave a remaining binding of 58% (binding).
The remaining binding of `Nc1ncc2c(n1)-c1c([nH]c3ccc(C#CC4CC4)cc13)CCCC2` is reported as 89% (binding; competition with immobilised ligand).
With `CN(CCCC(F)(F)F)c1nccc(-c2cnn3ncccc23)n1` the remaining binding was 100% (binding).
The remaining binding of `CN([C@@H]1CCc2c(CC(=O)O)c3cc(S(C)(=O)=O)ccc3n2C1)S(=O)(=O)c1ccc(F)cc1` is reported as 100% (cell-free assay; competition with immobilised ligand).
`O=C(NCC1CCOCC1)c1n[nH]cc1NC(=O)c1c(F)cccc1F` gave a remaining binding of 73% (binding; competition with immobilised ligand).
For `O=C(Nc1cccnn1)N1CC(C/C=C/c2cncc(Oc3ccc(C(F)(F)F)cn3)n2)C1`, the remaining binding was 96% (cell-free assay; competition with immobilised ligand).
For `CNC(=O)[C@@H]1CC[C@@H](n2c(-c3ccc4cnccc4c3)nc3ccc(C(=O)NCc4cccc(C(N)=O)c4)cc32)C1`, the remaining binding was 97% (binding; competition with immobilised ligand).
`O=C(c1ccc(Nc2ncc(Cl)c(-c3cc4ccccc4s3)n2)cc1)N1CCC(N2CCCC2)CC1` gave a remaining binding of 72% (binding; competition with immobilised ligand).
The remaining binding of `CN([C@@H]1CCc2c(CC(=O)O)c3ccccc3n2C1)S(=O)(=O)c1ccc(F)cc1` is reported as 100% (cell-free assay; competition with immobilised ligand).
For `O=C(NCCCN1CCOCC1)c1ccc(Nc2ncc(Cl)c(-c3ccc(Cl)s3)n2)cc1`, the remaining binding was 98% (binding; competition with immobilised ligand).
`Cc1c(NC(=O)c2cc(C(N)=O)nc3cc(F)ccc23)c(C(F)(F)F)nn1Cc1ccc(C(C)(C)C)cc1` has a remaining binding of 98% (cell-free assay; competition with immobilised ligand).
With `F[C@@H]1CCN(c2nccc(-c3cnn4ncccc34)n2)C1` the remaining binding was 100% (binding).
`CCN1CCN(Cc2ccc(C(=O)Nc3ccc(C)c(Oc4ccc5c(c4)CC(=O)N5)c3)cc2C(F)(F)F)CC1` has a remaining binding of 100% (binding; competition with immobilised ligand).
With `CN(C)c1nccc(-c2cnc3ncccn23)n1` the remaining binding was 72% (binding).
The remaining binding of `COc1ccc2c(c1)O[C@@H](c1ccc(OC)c(OC)c1)C[C@H]2NC(=O)C1(c2ccc3c(c2)OC(F)(F)O3)CC1` is reported as 92% (cell-free assay; competition with immobilised ligand).
With `C[C@H]1CCN(c2nccc(-c3cnn4ncccc34)n2)C1` the remaining binding was 59% (binding).
For `CC(=O)N1CCC(c2ccc(C(=O)NC(=N)N)cc2C(F)(F)F)CC1`, the remaining binding was 100% (cell-free assay; competition with immobilised ligand).
The remaining binding of `CN(C)c1ncc(F)c(-c2cnn3ncccc23)n1` is reported as 100% (binding).
For `O=C(c1ccc(Nc2ncc(Cl)c(-c3ccc(Cl)s3)n2)cc1)N1CCC(N2CCCC2)CC1`, the remaining binding was 98% (binding; competition with immobilised ligand).
